Assay results published in ChEMBL document CHEMBL4020840, “Synthesis and Biological Evaluation of Selenium-Containing 4-Anilinoquinazoline Derivatives as Novel Antimitotic Agents” (J Med Chem, 2018).

Tested on: not listed separately
Test: Selectivity index, ratio of IC50 for human LO2 cells to IC50 for human A549 cells
Format: functional
Details: not given
Summary of the method: (§1)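 MTT assay in normal cells and A549: seeding at 5 × 10³ cells/well for 24 h, 48 h compound exposure, then 5 mg/mL MTT for 4 h, DMSO solubilisation and absorbance at 570 nm. IC50 values came from dose–response curves of at least three independent experiments. Selectivity ratio = IC50 in normal cells / IC50 in A549.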

For `COc1ccc(N(C)c2nc(C)nc3ccccc23)cc1` [VERUBULIN], the “Ratio IC50” value was 6.5.

Tested on: not listed separately
Test: Selectivity index, ratio of IC50 for HLF to IC50 for human A549 cells
Details: not given
Summary of the method: as §1

With `COc1ccc(N(C)c2nc(C)nc3ccccc23)cc1` [VERUBULIN] the “Ratio IC50” value was 9.

Tested on: A549
Test: Growth inhibition of human A549 cells after 48 hrs by MTT assay
Format: functional, cell-based
Details: A549, 48 h

Compared with `COc1ccc(N(C)c2nc(C)nc3ccccc23)cc1OCCCCC[Se]C#N`, `COc1ccc(N(C)c2nc(C)nc3ccccc23)cc1C(=O)OCCCCC[Se]C#N` is 4.1-fold lower in IC50: 2440 nM for the first, 592 nM for the second.

Compared with `COc1ccc(N(C)c2nc(C)nc3ccccc23)cc1[Se]C`, `COc1ccc(N(C)c2nc(C)nc3ccccc23)cc1[Se]C#N` is 4.5-fold higher in IC50: 11 nM for the first, 49 nM for the second. The first is the more potent here.

Going from `Cc1nc(N(C)c2ccc([Se]C#N)c(Cl)c2)c2ccccc2n1` to `C[Se]c1ccc(N(C)c2nc(C)nc3ccccc23)cc1C`, the IC50 falls from 7 nM to 2 nM (3.5-fold). The second is the more potent here.

Compared with `CN(c1ccc([Se]C#N)cc1)c1nc(C2CC2)nc2ccccc12`, `COc1ccc(N(C)c2nc(C)nc3ccccc23)cc1` [VERUBULIN] is 4-fold lower in IC50: 12 nM for the first, 3 nM for the second.

Tested on: HCT-116
Test: Growth inhibition of human HCT116 cells after 48 hrs by MTT assay
Format: functional, cell-based
Details: HCT-116, 48 h
Summary of the method: (§2)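 MTT assay: log-phase cells plated at 5 × 10³/well for 24 h, then exposed to a range of test concentrations for 48 h. MTT (5 mg/mL) added for 4 h, formazan dissolved in DMSO, absorbance read at 570 nm. IC50 is the concentration giving 50% growth inhibition, from dose-response curves; at least three independent experiments, mean ± SE.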

Going from `COc1ccc(N(C)c2nc(C)nc3ccccc23)cc1OCCCCC[Se]C#N` to `COc1ccc(N(C)c2nc(C)nc3ccccc23)cc1C(=O)OCCCCC[Se]C#N`, the IC50 rises from 256 nM to 551 nM (2.2-fold).

`COc1ccc(N(C)c2nc(C)nc3ccccc23)cc1[Se]C` and `COc1ccc(N(C)c2nc(C)nc3ccccc23)cc1[Se]C#N` are within 1.5-fold of each other in IC50: 28 nM for the first, 34 nM for the second.

Going from `Cc1nc(N(C)c2ccc([Se]C#N)c(Cl)c2)c2ccccc2n1` to `C[Se]c1ccc(N(C)c2nc(C)nc3ccccc23)cc1C`, the IC50 falls from 12 nM to 3 nM (4-fold). The second is the more potent here.

Going from `CN(c1ccc([Se]C#N)cc1)c1nc(C2CC2)nc2ccccc12` to `COc1ccc(N(C)c2nc(C)nc3ccccc23)cc1` [VERUBULIN], the IC50 falls from 62 nM to 4 nM (16-fold). The second is the more potent here.

Tested on: HepG2
Test: Growth inhibition of human HepG2 cells after 48 hrs by MTT assay
Format: functional, cell-based
Details: HepG2, 48 h
Summary of the method: as §2

Going from `COc1ccc(N(C)c2nc(C)nc3ccccc23)cc1OCCCCC[Se]C#N` to `COc1ccc(N(C)c2nc(C)nc3ccccc23)cc1C(=O)OCCCCC[Se]C#N`, the IC50 falls from 5210 nM to 667 nM (7.8-fold).

First: COc1ccc(N(C)c2nc(C)nc3ccccc23)cc1[Se]C
Second: COc1ccc(N(C)c2nc(C)nc3ccccc23)cc1[Se]C#N
The IC50 of the first is 3.5-fold lower: 17 nM for the first, 59 nM for the second.

First: Cc1nc(N(C)c2ccc([Se]C#N)c(Cl)c2)c2ccccc2n1
Second: C[Se]c1ccc(N(C)c2nc(C)nc3ccccc23)cc1C
The IC50 of the first is 2-fold higher: 12 nM for the first, 6 nM for the second.

Going from `CN(c1ccc([Se]C#N)cc1)c1nc(C2CC2)nc2ccccc12` to `COc1ccc(N(C)c2nc(C)nc3ccccc23)cc1` [VERUBULIN], the IC50 falls from 41 nM to 5 nM (8.2-fold).

Tested on: MDA-MB-231
Test: Growth inhibition of human MDA-MB-231 cells after 48 hrs by MTT assay
Format: functional, cell-based
Details: MDA-MB-231, 48 h
Summary of the method: as §2

Going from `COc1ccc(N(C)c2nc(C)nc3ccccc23)cc1OCCCCC[Se]C#N` to `COc1ccc(N(C)c2nc(C)nc3ccccc23)cc1C(=O)OCCCCC[Se]C#N`, the IC50 falls from 4410 nM to 851 nM (5.2-fold). The second is the more potent here.

Going from `COc1ccc(N(C)c2nc(C)nc3ccccc23)cc1[Se]C` to `COc1ccc(N(C)c2nc(C)nc3ccccc23)cc1[Se]C#N`, the IC50 rises from 10 nM to 52 nM (5.2-fold). The first is the more potent here.

`Cc1nc(N(C)c2ccc([Se]C#N)c(Cl)c2)c2ccccc2n1` and `C[Se]c1ccc(N(C)c2nc(C)nc3ccccc23)cc1C` are within 1.5-fold of each other in IC50: 9 nM for the first, 7 nM for the second.

Compared with `CN(c1ccc([Se]C#N)cc1)c1nc(C2CC2)nc2ccccc12`, `COc1ccc(N(C)c2nc(C)nc3ccccc23)cc1` [VERUBULIN] is 3.6-fold lower in IC50: 29 nM for the first, 8 nM for the second. The second is the more potent here.

Tested on: LoVo
Test: Growth inhibition of human LoVo cells after 48 hrs by MTT assay
Format: functional, cell-based
Details: not given
Summary of the method: as §2

First: COc1ccc(N(C)c2nc(C)nc3ccccc23)cc1OCCCCC[Se]C#N
Second: COc1ccc(N(C)c2nc(C)nc3ccccc23)cc1C(=O)OCCCCC[Se]C#N
The IC50 of the first is 7.3-fold higher: 5210 nM for the first, 714 nM for the second. The second is the more potent here.

First: COc1ccc(N(C)c2nc(C)nc3ccccc23)cc1[Se]C
Second: COc1ccc(N(C)c2nc(C)nc3ccccc23)cc1[Se]C#N
The IC50 of the first is 24-fold lower: 3 nM for the first, 73 nM for the second. The first is the more potent here.

`Cc1nc(N(C)c2ccc([Se]C#N)c(Cl)c2)c2ccccc2n1` and `C[Se]c1ccc(N(C)c2nc(C)nc3ccccc23)cc1C` are within 1.5-fold of each other in IC50: 12 nM for the first, 9 nM for the second.

`CN(c1ccc([Se]C#N)cc1)c1nc(C2CC2)nc2ccccc12` and `COc1ccc(N(C)c2nc(C)nc3ccccc23)cc1` [VERUBULIN] are within 1.5-fold of each other in IC50: 11 nM for the first, 8 nM for the second.

Tested on: RKO
Test: Growth inhibition of human RKO cells after 48 hrs by MTT assay
Format: functional, cell-based
Details: not given
Summary of the method: as §2

Going from `COc1ccc(N(C)c2nc(C)nc3ccccc23)cc1OCCCCC[Se]C#N` to `COc1ccc(N(C)c2nc(C)nc3ccccc23)cc1C(=O)OCCCCC[Se]C#N`, the IC50 falls from 3560 nM to 356 nM (10-fold).

First: COc1ccc(N(C)c2nc(C)nc3ccccc23)cc1[Se]C
Second: COc1ccc(N(C)c2nc(C)nc3ccccc23)cc1[Se]C#N
The IC50 of the first is 4.3-fold lower: 11 nM for the first, 47 nM for the second. The first is the more potent here.

`Cc1nc(N(C)c2ccc([Se]C#N)c(Cl)c2)c2ccccc2n1` and `C[Se]c1ccc(N(C)c2nc(C)nc3ccccc23)cc1C` are within 1.5-fold of each other in IC50: 11 nM for the first, 8 nM for the second.

Going from `CN(c1ccc([Se]C#N)cc1)c1nc(C2CC2)nc2ccccc12` to `COc1ccc(N(C)c2nc(C)nc3ccccc23)cc1` [VERUBULIN], the IC50 falls from 51 nM to 3 nM (17-fold).

Tested on: MCF7
Test: Antiproliferative activity against human MCF7 cells after 48 hrs by MTT assay
Format: functional, cell-based
Details: MCF7, 48 h
Summary of the method: as §2

In the case of `COc1ccc(N(C)c2nc(C)nc3ccccc23)cc1` [VERUBULIN], the IC50 is reported as 11 nM.

Tested on: HeLa
Test: Antiproliferative activity against human HeLa cells after 48 hrs by MTT assay
Format: functional, cell-based
Details: not given
Summary of the method: as §2

Work on `COc1ccc(N(C)c2nc(C)nc3ccccc23)cc1` [VERUBULIN] yielded an IC50 of 5 nM.

Tested on: MGC-803
Test: Antiproliferative activity against human MGC803 cells after 48 hrs by MTT assay
Format: functional, cell-based
Details: MGC-803, 48 h
Summary of the method: as §2

`COc1ccc(N(C)c2nc(C)nc3ccccc23)cc1` [VERUBULIN] showed an IC50 of 8 nM.

Tested on: A549/CDDP
Test: Growth inhibition of human A549/CDDP cells after 48 hrs by MTT assay
Format: functional, cell-based
Details: not given
Summary of the method: as §2

For `COc1ccc(N(C)c2nc(C)nc3ccccc23)cc1` [VERUBULIN], the IC50 was 9 nM.

Tested on: not listed separately
Test: Growth inhibition of human HepG2/DOX cells after 48 hrs by MTT assay
Format: functional, cell-based
Details: not given
Summary of the method: as §2

In the case of `COc1ccc(N(C)c2nc(C)nc3ccccc23)cc1` [VERUBULIN], the IC50 is reported as 11 nM.

Tested on: not listed separately
Test: Resistance factor, ratio of IC50 for human A549/CDDP cells to IC50 for human A549 cells
Format: functional
Details: not given
Summary of the method: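 MTT assay: log-phase cells were seeded at 5 × 10³/well for 24 h, then exposed to a concentration series for 48 h. MTT (5 mg/mL) was added for 4 h, formazan was dissolved in DMSO, and A570 was read. IC50 values came from dose–response curves of at least three independent experiments. Resistance factor = IC50 in the resistant line / IC50 in the parental sensitive line.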

In the case of `COc1ccc(N(C)c2nc(C)nc3ccccc23)cc1` [VERUBULIN], the “Ratio IC50” value is reported as 3.

Tested on: not listed separately
Test: Inhibition of porcine brain tubulin polymerization measured every 60 secs for 90 mins by DAPI staining based fluorescence assay
Design: species or system Sus scrofa
Details: not given
Summary of the method: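 Purified tubulin was tested in a kit assay. Final buffer: 80 mM PIPES sesquisodium (pH 6.9), 2.0 mM MgCl₂, 0.5 mM EGTA, 1 mM GTP, 10.2% glycerol. Compound (0.1–10 μM) was prewarmed at 37 °C for 1 min before tubulin was added. DAPI reporter fluorescence (ex 340 / em 410 nm) was read every 60 s for 90 min. Area under the curve gave percent inhibition versus control and the IC50.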

Work on `COc1ccc(N(C)c2nc(C)nc3ccccc23)cc1` [VERUBULIN] yielded an IC50 of 2740 nM.

Tested on: not listed separately
Test: Antiproliferative activity against HLF after 48 hrs by MTT assay
Format: cell-based
Details: Homo sapiens
Summary of the method: as §2

Work on `COc1ccc(N(C)c2nc(C)nc3ccccc23)cc1` [VERUBULIN] yielded an IC50 of 18 nM.

Tested on: L02
Test: Antiproliferative activity against human LO2 cells after 48 hrs by MTT assay
Format: cell-based
Details: L02, 48 h
Summary of the method: as §2

`COc1ccc(N(C)c2nc(C)nc3ccccc23)cc1` [VERUBULIN] showed an IC50 of 13 nM.

Tested on: BJ
Test: Antiproliferative activity against human BJ cells after 48 hrs by MTT assay
Format: cell-based
Details: not given
Summary of the method: as §2

Work on `COc1ccc(N(C)c2nc(C)nc3ccccc23)cc1` [VERUBULIN] yielded an IC50 of 15 nM.

Tested on: not listed separately
Test: Selectivity index, ratio of IC50 for human BJ cells to IC50 for human A549 cells
Format: functional
Details: not given
Summary of the method: as §1

In the case of `COc1ccc(N(C)c2nc(C)nc3ccccc23)cc1` [VERUBULIN], the “Ratio IC50” value is reported as 7.5.
